What was measured:
[1] = Protein binding in human plasma at 10 uM after 5 hrs by equilibrium dialysis based LC-MS/MS analysis; assay type: ADME, cell-free; settings: read-out: PPB (converted)
How it was run: (§1)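 Equilibrium dialysis at 10 μM compound; result expressed as percent bound.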

CYP2C19 = CYP2C19 (Homo sapiens, UniProt P33261); assay: Inhibition of CYP2C19 in human liver microsomes at 10 uM after 40 mins in presence of NADPH by LC-MS/MS analysis; assay type: ADME
How it was run: (§2)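 Percent inhibition of each CYP isoform by test compound at 10 µM, compared with a no-inhibitor control. Run in triplicate.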

Prostaglandin E synthase [2] = molecular target: T1, Prostaglandin E synthase (Homo sapiens, UniProt O14684); assay: Inhibition of mPGES1 in human A549 cells assessed as reduction in IL-1beta-induced PGE2 production preincubated for 30 mins followed by incubation with IL-1beta for 16 to 20 hrs measured after 10 mins by HTRF assay; assay type: cell-based
T1 sequence (O14684 whole entry): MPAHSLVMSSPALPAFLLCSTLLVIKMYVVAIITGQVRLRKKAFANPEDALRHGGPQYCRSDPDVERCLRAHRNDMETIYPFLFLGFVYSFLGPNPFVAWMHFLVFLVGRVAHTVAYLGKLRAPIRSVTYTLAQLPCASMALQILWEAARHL

CYP1A2 = molecular target: T2, CYP1A2 (Homo sapiens, UniProt P05177); assay: Inhibition of CYP1A2 in human liver microsomes at 10 uM after 20 mins in presence of NADPH by LC-MS/MS analysis; assay type: ADME; how it was run: as §2
T2 sequence (P05177 whole entry): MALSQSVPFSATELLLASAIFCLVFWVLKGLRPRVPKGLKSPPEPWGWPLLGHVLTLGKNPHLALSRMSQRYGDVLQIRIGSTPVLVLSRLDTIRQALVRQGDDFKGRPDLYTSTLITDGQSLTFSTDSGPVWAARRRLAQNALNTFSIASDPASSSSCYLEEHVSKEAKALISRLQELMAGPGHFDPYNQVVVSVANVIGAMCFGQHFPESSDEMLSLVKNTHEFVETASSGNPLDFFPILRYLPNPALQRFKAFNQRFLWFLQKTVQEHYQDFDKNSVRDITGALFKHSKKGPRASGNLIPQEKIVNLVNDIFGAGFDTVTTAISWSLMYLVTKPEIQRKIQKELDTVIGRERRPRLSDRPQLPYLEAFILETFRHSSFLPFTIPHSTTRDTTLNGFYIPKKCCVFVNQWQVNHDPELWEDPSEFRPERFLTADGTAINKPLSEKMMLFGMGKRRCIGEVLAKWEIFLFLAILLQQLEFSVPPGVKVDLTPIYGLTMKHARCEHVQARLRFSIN

Prostaglandin E synthase [3] = molecular target: T1, Prostaglandin E synthase; assay: Inhibition of recombinant human mPGES1 expressed in CHO cells assessed as reduction in PGE2 production using PGH2 as substrate incubated for 10 mins followed by substrate addition measured for 1 min; assay type: cell-based
CYP3A4 = CYP3A4 (Homo sapiens, UniProt P08684); assay: Inhibition of CYP3A4 in human liver microsomes at 10 uM after 20 mins in presence of NADPH by LC-MS/MS analysis; assay type: ADME; how it was run: as §2
Prostaglandin E synthase [4] = molecular target: T1, Prostaglandin E synthase; assay: Inhibition of mPGES1 in human whole blood assessed as reduction in LPS-induced PGE2 production measured after 20 to 24 hrs
CYP2D6 = CYP2D6 (Homo sapiens, UniProt P10635); assay: Inhibition of CYP2D6 in human liver microsomes at 10 uM after 20 mins in presence of NADPH by LC-MS/MS analysis; assay type: ADME; settings: liver microsomes; how it was run: as §2
CYP2C9 = CYP2C9 (Homo sapiens, UniProt P11712); assay: Inhibition of CYP2C9 in human liver microsomes at 10 uM after 20 mins in presence of NADPH by LC-MS/MS analysis; assay type: ADME; how it was run: as §2
[5] = Protein binding in guinea pig plasma at 10 uM after 5 hrs by equilibrium dialysis based LC-MS/MS analysis; assay type: ADME, cell-free, Cavia porcellus; settings: read-out: PPB (converted); how it was run: as §1
[6] = Metabolic stability in human liver microsomes assessed as parent compound remaining at 1 uM after 60 mins in presence of NADPH by LC-MS/MS analysis; assay type: ADME, microsome; settings: read-out: Stability
How it was run: (§3)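 Compound incubated 60 min at 37 °C with human, rat or guinea pig liver microsomes; percent parent remaining, triplicates.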

[7] = Metabolic stability in guinea pig liver microsomes assessed as parent compound remaining at 1 uM after 60 mins in presence of NADPH by LC-MS/MS analysis; assay type: ADME, Cavia porcellus, microsome; settings: read-out: Stability; how it was run: as §3
[8] = Metabolic stability in rat liver microsomes assessed as parent compound remaining at 1 uM after 60 mins in presence of NADPH by LC-MS/MS analysis; assay type: ADME, microsome; settings: read-out: Stability; how it was run: as §3
hERG (KCNH2) = hERG (KCNH2) (Homo sapiens, UniProt Q12809); assay: Inhibition of human ERG at 10 uM by patch clamp assay relative to control
How it was run: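 hERG current measured by patch clamp with test compound at 10 µM; result given as % inhibition.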

Sequence of CYP3A4 (P08684 whole entry): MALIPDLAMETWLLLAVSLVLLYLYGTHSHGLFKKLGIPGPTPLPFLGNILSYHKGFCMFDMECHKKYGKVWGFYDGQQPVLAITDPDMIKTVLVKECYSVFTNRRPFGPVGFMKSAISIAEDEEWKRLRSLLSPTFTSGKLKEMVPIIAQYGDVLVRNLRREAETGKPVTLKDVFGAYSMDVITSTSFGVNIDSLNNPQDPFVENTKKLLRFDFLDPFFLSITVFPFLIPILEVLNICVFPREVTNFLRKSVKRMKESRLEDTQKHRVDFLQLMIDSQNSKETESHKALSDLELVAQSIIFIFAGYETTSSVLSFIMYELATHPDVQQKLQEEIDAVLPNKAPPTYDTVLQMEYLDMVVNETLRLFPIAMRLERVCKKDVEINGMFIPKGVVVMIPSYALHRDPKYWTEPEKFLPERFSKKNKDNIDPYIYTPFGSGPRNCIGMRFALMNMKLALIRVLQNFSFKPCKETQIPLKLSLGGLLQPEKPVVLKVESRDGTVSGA
Sequence of CYP2C19 (P33261 whole entry, canonical isoform): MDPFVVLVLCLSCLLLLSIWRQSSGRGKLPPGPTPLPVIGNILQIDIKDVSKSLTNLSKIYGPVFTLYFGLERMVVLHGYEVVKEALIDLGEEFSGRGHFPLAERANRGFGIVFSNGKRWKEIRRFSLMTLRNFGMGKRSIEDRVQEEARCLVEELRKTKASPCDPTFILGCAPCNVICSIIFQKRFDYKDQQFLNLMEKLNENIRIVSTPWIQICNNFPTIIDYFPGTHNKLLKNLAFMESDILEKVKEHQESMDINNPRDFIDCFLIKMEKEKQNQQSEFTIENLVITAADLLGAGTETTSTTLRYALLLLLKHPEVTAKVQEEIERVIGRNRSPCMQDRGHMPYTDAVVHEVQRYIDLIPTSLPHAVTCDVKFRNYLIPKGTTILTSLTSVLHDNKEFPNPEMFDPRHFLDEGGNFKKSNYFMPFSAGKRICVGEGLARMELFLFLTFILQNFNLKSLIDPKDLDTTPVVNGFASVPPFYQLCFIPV
Sequence of CYP2D6 (P10635 whole entry): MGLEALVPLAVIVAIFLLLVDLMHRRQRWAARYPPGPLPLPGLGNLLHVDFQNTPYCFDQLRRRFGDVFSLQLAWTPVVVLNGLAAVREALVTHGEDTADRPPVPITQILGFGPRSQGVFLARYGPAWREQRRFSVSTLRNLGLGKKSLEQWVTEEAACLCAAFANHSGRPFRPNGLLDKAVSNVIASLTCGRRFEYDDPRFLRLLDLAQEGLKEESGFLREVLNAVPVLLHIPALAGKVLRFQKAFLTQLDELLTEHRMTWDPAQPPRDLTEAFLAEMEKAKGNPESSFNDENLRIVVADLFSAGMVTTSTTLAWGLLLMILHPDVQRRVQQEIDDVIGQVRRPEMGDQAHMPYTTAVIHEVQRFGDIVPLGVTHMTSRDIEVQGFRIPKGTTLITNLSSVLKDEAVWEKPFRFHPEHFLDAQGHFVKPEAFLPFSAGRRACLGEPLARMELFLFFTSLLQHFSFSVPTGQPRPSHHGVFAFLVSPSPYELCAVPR
Sequence of CYP2C9 (P11712 whole entry): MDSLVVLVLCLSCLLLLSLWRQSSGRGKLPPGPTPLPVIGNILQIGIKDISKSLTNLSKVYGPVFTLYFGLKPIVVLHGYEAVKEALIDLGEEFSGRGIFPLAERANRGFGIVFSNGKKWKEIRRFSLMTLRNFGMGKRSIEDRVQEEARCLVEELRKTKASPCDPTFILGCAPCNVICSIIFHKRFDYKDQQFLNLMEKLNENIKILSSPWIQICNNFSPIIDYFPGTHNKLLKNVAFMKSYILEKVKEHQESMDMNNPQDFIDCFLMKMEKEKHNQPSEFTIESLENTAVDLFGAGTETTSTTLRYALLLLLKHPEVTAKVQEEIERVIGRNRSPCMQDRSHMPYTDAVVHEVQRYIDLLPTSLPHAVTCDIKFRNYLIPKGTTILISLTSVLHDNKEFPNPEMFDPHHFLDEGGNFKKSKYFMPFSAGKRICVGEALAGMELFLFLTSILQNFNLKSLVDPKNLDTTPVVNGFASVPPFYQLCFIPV
Sequence of hERG (KCNH2) (Q12809 whole entry): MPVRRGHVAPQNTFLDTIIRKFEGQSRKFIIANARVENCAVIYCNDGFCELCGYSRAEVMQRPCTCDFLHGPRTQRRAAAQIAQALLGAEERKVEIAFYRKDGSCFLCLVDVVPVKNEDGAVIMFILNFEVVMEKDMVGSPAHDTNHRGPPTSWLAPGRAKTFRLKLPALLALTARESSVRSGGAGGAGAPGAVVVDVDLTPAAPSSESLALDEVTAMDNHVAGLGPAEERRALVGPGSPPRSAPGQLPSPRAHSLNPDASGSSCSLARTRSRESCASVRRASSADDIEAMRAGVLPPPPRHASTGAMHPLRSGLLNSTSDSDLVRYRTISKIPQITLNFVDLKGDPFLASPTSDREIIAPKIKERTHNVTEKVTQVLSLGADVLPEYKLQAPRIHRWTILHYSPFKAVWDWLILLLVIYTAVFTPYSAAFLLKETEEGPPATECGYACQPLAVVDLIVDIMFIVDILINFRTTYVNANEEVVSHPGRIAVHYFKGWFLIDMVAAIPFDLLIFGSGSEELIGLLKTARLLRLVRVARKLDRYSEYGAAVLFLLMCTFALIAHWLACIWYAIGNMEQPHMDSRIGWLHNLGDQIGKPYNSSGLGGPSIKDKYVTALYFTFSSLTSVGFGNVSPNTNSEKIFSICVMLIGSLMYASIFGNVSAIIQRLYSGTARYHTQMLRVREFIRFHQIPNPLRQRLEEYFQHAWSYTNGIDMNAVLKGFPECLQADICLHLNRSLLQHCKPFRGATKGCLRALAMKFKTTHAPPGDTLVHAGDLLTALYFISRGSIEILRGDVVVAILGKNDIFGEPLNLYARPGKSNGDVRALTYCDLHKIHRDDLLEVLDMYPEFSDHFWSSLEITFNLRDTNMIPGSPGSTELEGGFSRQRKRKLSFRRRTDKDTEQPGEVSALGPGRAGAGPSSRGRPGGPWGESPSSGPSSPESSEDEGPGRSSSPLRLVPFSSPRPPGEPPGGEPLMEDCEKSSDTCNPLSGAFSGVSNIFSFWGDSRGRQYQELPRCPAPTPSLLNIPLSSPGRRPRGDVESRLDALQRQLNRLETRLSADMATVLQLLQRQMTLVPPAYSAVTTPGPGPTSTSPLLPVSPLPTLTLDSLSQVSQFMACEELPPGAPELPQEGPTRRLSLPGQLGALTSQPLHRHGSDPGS

Compound	fraction unbound at 5 h, 10 µM [1]	inhibition at 40 min, 10 µM (CYP2C19) [%]	IC50 (Prostaglandin E synthase [2]) [µM]	inhibition at 20 min, 10 µM (CYP1A2) [%]	IC50 (Prostaglandin E synthase [3]) [µM]	inhibition at 20 min, 10 µM (CYP3A4) [%]	IC50 (Prostaglandin E synthase [4]) [µM]	inhibition at 20 min, 10 µM (CYP2D6) [%]	inhibition at 20 min, 10 µM (CYP2C9) [%]	fraction unbound at 5 h, 10 µM [5]	remaining at 1 h, 1 µM [6] [%]	remaining at 1 h, 1 µM [7] [%]	remaining at 1 h, 1 µM [8] [%]	inhibition at 10 µM (hERG (KCNH2)) [%]
Cc1cccc(Cl)c1Nc1nc2cc(C(=O)Nc3ccc(C(F)(F)F)cc3)c3c(c2[nH]1)CC(C)(C)O3	< 0.005	19	0.011	25	0.014	34	0.337	6	46	< 0.005	100	62	–	–
CC1(C)Cc2c(c(C(=O)Nc3cc(C4CC4)ccc3F)cc3nc(Nc4c(Cl)cccc4Cl)[nH]c23)O1	–	10	0.0032	14	0.016	21	0.197	5	26	–	95	74	92	–
Cc1cccc(Cl)c1Nc1nc2cc(C(=O)Nc3cc(C4CC4)ccc3F)c3c(c2[nH]1)CC(C)(C)O3	–	24	–	14	0.01	-13	0.447	31	12	–	93	55	89	–
Cc1cccc(Cl)c1Nc1nc2cc(C(=O)Nc3ccc(C(F)(F)F)cn3)c3c(c2[nH]1)CC(C)(C)O3	–	–	0.027	–	0.032	–	–	–	–	–	–	–	–	–
CC1(C)Cc2c(c(C(=O)Nc3cc(C(F)F)ccc3F)cc3nc(Nc4c(F)cccc4Cl)[nH]c23)O1	0.0018	22	0.0063	31	0.0092	4	0.336	-1	42	0.005	88	68	86	–
Cn1c(Nc2c(F)cccc2Cl)nc2cc(C(=O)Nc3ccc(C4CC4)cc3)c3c(c21)CC(C)(C)O3	–	24	0.0043	41	0.0049	19	0.35	25	47	–	97	51	96	–
Cc1ccc(NC(=O)c2cc3nc(Nc4c(F)cccc4Cl)n(C)c3c3c2OC(C)(C)C3)c(F)c1	< 0.005	24	0.0031	26	0.016	23	0.177	14	52	< 0.005	68	58	71	12.8
CC1(C)Cc2c(c(C(=O)Nc3cc(C4CC4)ccc3F)cc3nc(Nc4c(F)cccc4Cl)[nH]c23)O1	–	22	0.006	36	0.0036	-12	1.38	7	42	–	100	93	93	–
CC1(C)Cc2c(c(C(=O)Nc3ccc(C(F)(F)F)cn3)cc3nc(Nc4c(F)cccc4Cl)[nH]c23)O1	–	–	0.014	–	0.025	–	0.955	–	–	–	–	–	–	–
Cn1c(Nc2c(F)cccc2Cl)nc2cc(C(=O)Nc3ccc(C(F)(F)F)cn3)c3c(c21)CC(C)(C)O3	0.0015	10	0.004	14	0.012	17	0.673	3	52	0.0035	58	69	66	–
Cn1c(Nc2c(F)cccc2Cl)nc2cc(C(=O)Nc3ccc(C(F)(F)F)cc3)c3c(c21)CC(C)(C)O3	–	-7	–	34	–	–	–	-5	44	–	100	68	68	–
Cc1cccc(Cl)c1Nc1nc2cc(C(=O)Nc3ccc(F)c(C(F)(F)F)c3)c3c(c2[nH]1)CC(C)(C)O3	–	31	0.01	–	0.0054	30	0.876	–	47	–	95	80	97	–
CC1(C)Cc2c(c(C(=O)Nc3ccc(C(F)(F)F)cc3F)cc3nc(Nc4c(F)cccc4Cl)[nH]c23)O1	< 0.005	16	0.0096	–	0.0031	37	0.57	–	39	< 0.005	100	80	–	–

From ChEMBL document CHEMBL4219124, “Alleviating CYP and hERG liabilities by structure optimization of dihydrofuran-fused tricyclic benzo[d]imidazole series - Potent, selective and orally efficacious microsomal prostaglandin E synthase-1 (mPGES-1) inhibitors: Part-2” (Bioorg Med Chem Lett, 2018)
